We go through 14 compounds from ChEMBL document CHEMBL2311388, “Carbamoyl pyridone HIV-1 integrase inhibitors. 2. Bi- and tricyclic derivatives result in superior antiviral and pharmacokinetic profiles” (J Med Chem, 2013).

For orientation: IC50 means the concentration needed to halve the response being measured. By CC50 is commonly meant the concentration at which the toxic effect on the cells reaches its halfway point.

Each structure is given as a SMILES string.

The first data set has as its system Human immunodeficiency virus 1. The data set can be described thus: Antiviral activity against wild type HIV1 3B infected in human MT4 cells assessed as cell viability by MTT assay in presence of human serum albumin. The following applies: Human immunodeficiency virus 1, 3B. It is filed as functional, organism-based. A digest of the protocol:
(§1)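 HIV-1 replication in MT-4 cells read by MTT. Values are mean ± s.d. of three independent experiments. The protein-adjusted value is derived from the MT-4/MTT IC50 and the shift seen with human serum albumin. Detailed conditions are those of the earlier paper in the series.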
(In general: Tetrazolium assays rely on reduction of a dye to a coloured formazan, in cell work by metabolically active cells.)
Regarding `CC(C)N1CCN2C(=O)c3c(O)c(=O)c(C(=O)NCc4ccc(F)cc4)cn3CC21` (racemic), the IC50 stood at 7.8 nM.
In the case of `O=C(NCc1ccc(F)cc1)c1cn2c(c(O)c1=O)C(=O)N1CCCN(Cc3nccs3)C1C2` (racemic), the IC50 was 12.9 nM.
Still for that read-out and setting: with `COCCN1CCCN2C(=O)c3c(O)c(=O)c(C(=O)NCc4ccc(F)cc4)cn3CC12` (racemic) the figure was 20.3 nM.
As for `CC(C)CN1CCCCN2C(=O)c3c(O)c(=O)c(C(=O)NCc4ccc(F)cc4)cn3CC12` (racemic), the IC50 is 91.8 nM.
Still for that read-out and setting: with `O=C(NCc1ccc(F)cc1)c1cn2ccn(CCOc3ccccc3)c(=O)c2c(O)c1=O` the figure was 48 nM; with `CS(=O)(=O)N1CCCN2C(=O)c3c(O)c(=O)c(C(=O)NCc4ccc(F)cc4)cn3CC21` (racemic), 120 nM; with `O=C(NCc1ccc(F)cc1)c1cn2ccn(C3CCCCC3)c(=O)c2c(O)c1=O`, 156 nM.
As for `CC(C)OCCn1ccn2cc(C(=O)NCc3ccc(F)cc3)c(=O)c(O)c2c1=O`, the IC50 was determined as 19 nM.
For `CN(C)C(=O)Cn1ccn2cc(C(=O)NCc3ccc(F)cc3)c(=O)c(O)c2c1=O`, the half-inhibitory concentration (IC50) was found to be 144 nM.
With `CN1CCCN2C(=O)c3c(O)c(=O)c(C(=O)NCc4ccc(F)cc4)cn3CC12` (racemic), the half-inhibitory concentration (IC50) was 16.3 nM.
As for `O=C(NCc1ccc(F)cc1)c1cn2c(c(O)c1=O)C(=O)N1CCCCOC1C2` (racemic), the IC50 was 22 nM.
`O=C(NCc1ccc(F)cc1)c1cn2c(c(O)c1=O)C(=O)N(CCOc1ccccc1)CC2`: the IC50 came to 65 nM.
The same measure, in the same setting: with `CC(C)OCCN1CCn2cc(C(=O)NCc3ccc(F)cc3)c(=O)c(O)c2C1=O` the figure was 13 nM.

Test system in the next data set: not listed separately
The data set can be described thus: Cytotoxicity against human MT4 cells assessed as growth inhibition after 4 days by MTT assay. It is filed as cell-based.
Conditions: not given
The essentials:
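MT-4 cells; values given as mean ± s.d. of three independent experiments.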
In the case of `CC(C)N1CCN2C(=O)c3c(O)c(=O)c(C(=O)NCc4ccc(F)cc4)cn3CC21` (racemic), the cytotoxic concentration (CC50) at 96 h was found to be 8 µM.
Regarding `O=C(NCc1ccc(F)cc1)c1cn2c(c(O)c1=O)C(=O)N1CCCN(Cc3nccs3)C1C2` (racemic), the half-maximal cytotoxic concentration (CC50) at 96 h worked out at 2.8 µM.
Take `COCCN1CCCN2C(=O)c3c(O)c(=O)c(C(=O)NCc4ccc(F)cc4)cn3CC12` (racemic): the CC50 at 96 h stood at 9.8 µM.
Turning to `CC(C)CN1CCCCN2C(=O)c3c(O)c(=O)c(C(=O)NCc4ccc(F)cc4)cn3CC12` (racemic), the 50% cytotoxic concentration (CC50) at 96 h is 13 µM.
For `O=C(NCc1ccc(F)cc1)c1cn2ccn(CCOc3ccccc3)c(=O)c2c(O)c1=O`, the CC50 at 96 h was 2.4 µM.
Consider `CS(=O)(=O)N1CCCN2C(=O)c3c(O)c(=O)c(C(=O)NCc4ccc(F)cc4)cn3CC21` (racemic), for which the CC50 at 96 h was more than 220 µM.
Turning to `O=C(NCc1ccc(F)cc1)c1cn2ccn(C3CCCCC3)c(=O)c2c(O)c1=O`, the CC50 at 96 h was more than 200 µM.
Still for that read-out and setting: to `CC(C)OCCn1ccn2cc(C(=O)NCc3ccc(F)cc3)c(=O)c(O)c2c1=O` belongs 49 µM.
In the case of `CN(C)C(=O)Cn1ccn2cc(C(=O)NCc3ccc(F)cc3)c(=O)c(O)c2c1=O`, the CC50 at 96 h was more than 200 µM.
In the case of `CN1CCCN2C(=O)c3c(O)c(=O)c(C(=O)NCc4ccc(F)cc4)cn3CC12` (racemic), the CC50 at 96 h came out at 20 µM.
On to `O=C(NCc1ccc(F)cc1)c1cn2c(c(O)c1=O)C(=O)N1CCCCOC1C2` (racemic), for which the CC50 at 96 h turned out to be 26 µM.
For `O=C(NCc1ccc(F)cc1)c1cn2c(c(O)c1=O)C(=O)N(CCOc1ccccc1)CC2`, the CC50 at 96 h was found to be 10 µM.
For `CC(C)OCCN1CCn2cc(C(=O)NCc3ccc(F)cc3)c(=O)c(O)c2C1=O`, the CC50 at 96 h amounted to 30 µM.

For a further data set, the system named is Human immunodeficiency virus 1. The data set can be described thus: Selectivity ratio of IC50 for RAL-resistant HIV1 harboring integrase Q148K mutant to IC50 for wild type HIV1 3B. In kind it is functional.
Conditions: not given
Turning to `COc1cc2c(cc1Cc1cccc(Cl)c1F)c(=O)c(C(=O)O)cn2[C@H](CO)C(C)C` [ELVITEGRAVIR], the “Ratio IC50” value was more than 1700.
Regarding `CC(C)N1CCN2C(=O)c3c(O)c(=O)c(C(=O)NCc4ccc(F)cc4)cn3CC21` (racemic), the “Ratio IC50” value is 39.
The same measure, in the same setting: with `O=C(NCc1ccc(F)cc1)c1cn2c(c(O)c1=O)C(=O)N1CCCN(Cc3nccs3)C1C2` (racemic) the figure was 4.2; with `COCCN1CCCN2C(=O)c3c(O)c(=O)c(C(=O)NCc4ccc(F)cc4)cn3CC12` (racemic), 5.7.
On to `CC(C)CN1CCCCN2C(=O)c3c(O)c(=O)c(C(=O)NCc4ccc(F)cc4)cn3CC12` (racemic), for which the “Ratio IC50” value was 3.2.
Regarding `O=C(NCc1ccc(F)cc1)c1cn2ccn(CCOc3ccccc3)c(=O)c2c(O)c1=O`, the “Ratio IC50” value is given as more than 250.
As to `O=C(NCc1ccc(F)cc1)c1cn2ccn(C3CCCCC3)c(=O)c2c(O)c1=O`, the “Ratio IC50” value is reported as more than 250.
The same measure, in the same setting: with `CC(C)OCCn1ccn2cc(C(=O)NCc3ccc(F)cc3)c(=O)c(O)c2c1=O` the figure was 39; with `CN1CCCN2C(=O)c3c(O)c(=O)c(C(=O)NCc4ccc(F)cc4)cn3CC12` (racemic), 4.7; with `O=C(NCc1ccc(F)cc1)c1cn2c(c(O)c1=O)C(=O)N1CCCCOC1C2` (racemic), 2.2.
Consider `O=C(NCc1ccc(F)cc1)c1cn2c(c(O)c1=O)C(=O)N(CCOc1ccccc1)CC2`, for which the “Ratio IC50” value stood at 17.
Consider `CC(C)OCCN1CCn2cc(C(=O)NCc3ccc(F)cc3)c(=O)c(O)c2C1=O`, for which the “Ratio IC50” value is recorded as 9.9.

The next data set has as its system Human immunodeficiency virus 1. The data set can be described thus: Selectivity ratio of IC50 for wild type HIV1 3B infected in human MT4 cells in presence of human serum albumin to IC50 for wild type HIV1 3B infected in human MT4 cells. It is filed as functional.
Conditions: not given
Turning to `CC(C)N1CCN2C(=O)c3c(O)c(=O)c(C(=O)NCc4ccc(F)cc4)cn3CC21` (racemic), the “Ratio IC50” value turned out to be 3.4.
Take `O=C(NCc1ccc(F)cc1)c1cn2c(c(O)c1=O)C(=O)N1CCCN(Cc3nccs3)C1C2` (racemic): the “Ratio IC50” value is 3.9.
`COCCN1CCCN2C(=O)c3c(O)c(=O)c(C(=O)NCc4ccc(F)cc4)cn3CC12` (racemic): the “Ratio IC50” value came out at 3.9.
As to `CC(C)CN1CCCCN2C(=O)c3c(O)c(=O)c(C(=O)NCc4ccc(F)cc4)cn3CC12` (racemic), the “Ratio IC50” value stood at 17.
Still for that read-out and setting: to `O=C(NCc1ccc(F)cc1)c1cn2ccn(CCOc3ccccc3)c(=O)c2c(O)c1=O` belongs 11; to `CS(=O)(=O)N1CCCN2C(=O)c3c(O)c(=O)c(C(=O)NCc4ccc(F)cc4)cn3CC21` (racemic), 2.8.
For `O=C(NCc1ccc(F)cc1)c1cn2ccn(C3CCCCC3)c(=O)c2c(O)c1=O`, the “Ratio IC50” value is given as 13.
In the case of `CC(C)OCCn1ccn2cc(C(=O)NCc3ccc(F)cc3)c(=O)c(O)c2c1=O`, the “Ratio IC50” value turned out to be 4.4.
`CN(C)C(=O)Cn1ccn2cc(C(=O)NCc3ccc(F)cc3)c(=O)c(O)c2c1=O`: the “Ratio IC50” value is 4.1.
`CN1CCCN2C(=O)c3c(O)c(=O)c(C(=O)NCc4ccc(F)cc4)cn3CC12` (racemic): the “Ratio IC50” value is 4.3.
Consider `O=C(NCc1ccc(F)cc1)c1cn2c(c(O)c1=O)C(=O)N1CCCCOC1C2` (racemic), for which the “Ratio IC50” value turned out to be 7.6.
On the same count and under the same terms, with `O=C(NCc1ccc(F)cc1)c1cn2c(c(O)c1=O)C(=O)N(CCOc1ccccc1)CC2` the figure was 9.5; with `CC(C)OCCN1CCn2cc(C(=O)NCc3ccc(F)cc3)c(=O)c(O)c2C1=O`, 3.1.

In another data set the test system is Human immunodeficiency virus 1. The data set can be described thus: Selectivity ratio of IC50 for RAL-resistant HIV1 harboring integrase Y143R mutant to IC50 for wild type HIV1 3B. In kind it is functional.
Conditions: not given
Take `COc1cc2c(cc1Cc1cccc(Cl)c1F)c(=O)c(C(=O)O)cn2[C@H](CO)C(C)C` [ELVITEGRAVIR]: the “Ratio IC50” value amounted to 1.8.

The subject of the next data set is Human immunodeficiency virus 1. The data set can be described thus: Antiviral activity against wild type HIV1 3B infected in human MT4 cells assessed as cell viability by MTT assay. As to conditions: Human immunodeficiency virus 1, 3B. In kind it is functional, organism-based. The essentials:
as §1
For `CC(C)N1CCN2C(=O)c3c(O)c(=O)c(C(=O)NCc4ccc(F)cc4)cn3CC21` (racemic), the IC50 turned out to be 2.3 nM.
Same read-out and setting: with `O=C(NCc1ccc(F)cc1)c1cn2c(c(O)c1=O)C(=O)N1CCCN(Cc3nccs3)C1C2` (racemic) the figure was 3.3 nM; with `COCCN1CCCN2C(=O)c3c(O)c(=O)c(C(=O)NCc4ccc(F)cc4)cn3CC12` (racemic), 5.2 nM.
`CC(C)CN1CCCCN2C(=O)c3c(O)c(=O)c(C(=O)NCc4ccc(F)cc4)cn3CC12` (racemic): the 50% inhibitory concentration (IC50) is 5.4 nM.
As to `O=C(NCc1ccc(F)cc1)c1cn2ccn(CCOc3ccccc3)c(=O)c2c(O)c1=O`, the half-inhibitory concentration (IC50) amounted to 4.4 nM.
On to `CS(=O)(=O)N1CCCN2C(=O)c3c(O)c(=O)c(C(=O)NCc4ccc(F)cc4)cn3CC21` (racemic), for which the half-maximal inhibitory concentration (IC50) amounted to 43 nM.
`O=C(NCc1ccc(F)cc1)c1cn2ccn(C3CCCCC3)c(=O)c2c(O)c1=O`: the IC50 stood at 12 nM.
As to `CC(C)OCCn1ccn2cc(C(=O)NCc3ccc(F)cc3)c(=O)c(O)c2c1=O`, the IC50 turned out to be 4.3 nM.
Consider `CN(C)C(=O)Cn1ccn2cc(C(=O)NCc3ccc(F)cc3)c(=O)c(O)c2c1=O`, for which the half-inhibitory concentration (IC50) was found to be 35 nM.
For `CN1CCCN2C(=O)c3c(O)c(=O)c(C(=O)NCc4ccc(F)cc4)cn3CC12` (racemic), the IC50 was 3.8 nM.
For `O=C(NCc1ccc(F)cc1)c1cn2c(c(O)c1=O)C(=O)N1CCCCOC1C2` (racemic), the IC50 turned out to be 2.9 nM.
Turning to `O=C(NCc1ccc(F)cc1)c1cn2c(c(O)c1=O)C(=O)N(CCOc1ccccc1)CC2`, the concentration for half-maximal inhibition (IC50) turned out to be 6.8 nM.
Turning to `CC(C)OCCN1CCn2cc(C(=O)NCc3ccc(F)cc3)c(=O)c(O)c2C1=O`, the IC50 is 4.2 nM.

A further data set relates to Human immunodeficiency virus 1. Put plainly: Selectivity ratio of IC50 for RAL-resistant HIV1 harboring integrase N155H mutant to IC50 for wild type HIV1 3B.
Conditions: not given
In kind it is functional.
As for `COc1cc2c(cc1Cc1cccc(Cl)c1F)c(=O)c(C(=O)O)cn2[C@H](CO)C(C)C` [ELVITEGRAVIR], the “Ratio IC50” value came out at 25.
